Results gathered from unrelated publications.
Each line is one published result; the experiments were not run side by side.
Target: Interferon-induced, double-stranded RNA-activated protein kinase (EIF2AK2, Homo sapiens, UniProt P19525)

CCN1CCN(Cc2ccc(C(=O)Nc3ccc(C)c(Oc4ccc5c(c4)CC(=O)N5)c3)cc2C(F)(F)F)CC1 — remaining binding (binding, competition with immobilised ligand; 1 µM): 96%
O=c1nc(-c2ccccn2)sc2ccccc12 — remaining binding (binding, competition with immobilised ligand; 1 µM): 100%
CN(c1nccc(-c2cnn3ncccc23)n1)C1CC1 — remaining binding (binding; 1 µM): 100%
O=C(O)[C@H]1[C@H](Cn2nnc3ccccc3c2=O)CC[C@@H]1C(=O)c1ccc(OCCC2CCOCC2)cc1 — remaining binding (cell-free assay, competition with immobilised ligand; 1 µM): 91%
O=C(c1ccc(Nc2nccc(-c3cc4ccccc4s3)n2)cc1)N1CCC(N2CCCC2)CC1 — remaining binding (binding, competition with immobilised ligand; 1 µM): 21%
N[C@H]1CCN(c2nccc(-c3cnn4ncccc34)n2)C1 — remaining binding (binding; 1 µM): 100%
CCS(=O)(=O)c1cc2cc(C[C@](O)(CC(C)(C)c3ccc(F)cc3C(N)=O)C(F)(F)F)[nH]c2cn1 — remaining binding (cell-free assay, competition with immobilised ligand; 1 µM): 52%
O=C(c1ccc(Nc2ncc(Cl)c(-c3cc4ccccc4s3)n2)cc1)N1CCC(N2CCCC2)CC1 — remaining binding (binding, competition with immobilised ligand; 1 µM): 22%
CN(C)C(=O)Cn1cc(-c2nc(C3(c4ccc(-c5cnc(N)nc5)cc4)CC3)no2)cn1 — remaining binding (cell-free assay, competition with immobilised ligand; 1 µM): 100%
Cc1cnn2ncc(-c3ccnc(N(C)C)n3)c2c1 — remaining binding (binding; 1 µM): 100%
CC(=O)N1CCC(c2ccc(C(=O)NC(=N)N)cc2C(F)(F)F)CC1 — remaining binding (cell-free assay, competition with immobilised ligand; 1 µM): 100%
O=C(NCC1CCOCC1)c1n[nH]cc1NC(=O)c1c(F)cccc1F — remaining binding (binding, competition with immobilised ligand; 1 µM): 100%
CC(=O)C1=C(C)N(c2cccc(C(F)(F)F)c2)C(=O)N[C@@H]1c1ccc(C#N)nc1 — remaining binding (cell-free assay, competition with immobilised ligand; 1 µM): 83.4%
COc1cnc(Nc2cccc(S(N)(=O)=O)c2)nc1N1CCN(c2ccccc2)CC1 — remaining binding (binding, competition with immobilised ligand; 1 µM): 97%
CN(CCCC(F)(F)F)c1nccc(-c2cnn3ncccc23)n1 — remaining binding (binding; 1 µM): 100%
c1cncc(-c2cccc(Nc3nccc(NC4CCCCC4)n3)c2)c1 — remaining binding (binding, competition with immobilised ligand; 10 µM): 100%
CC1CCCN1c1nccc(-c2cnn3ncccc23)n1 (centres unmarked) — remaining binding (binding; 1 µM): 100%
Cc1cnc(Nc2ccc(C(=O)N3CCC(N4CCCC4)CC3)cc2)nc1-c1cc2ccccc2s1 — remaining binding (binding, competition with immobilised ligand; 1 µM): 7%
F[C@@H]1CCN(c2nccc(-c3cnn4ncccc34)n2)C1 — remaining binding (binding; 1 µM): 100%
FC(F)(F)Oc1cccc(-c2cnc3ccc(-c4ccncc4)nn23)c1 — remaining binding (cell-free assay, competition with immobilised ligand; 5 µM): 65%
